# Results taken from PubChem BioAssay.
# The source made the active and inactive calls.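 Rule for the calls, unless noted: active = fluorescence slope after compound addition differing from the mean of all screened samples at 99.7% confidence, in either direction; inactive = the rest.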
# What was measured:
# [1] = inhibitors of TNFa-induced NFkB p65 translocation, primary screen, imaging, HUVEC, MLSMR starter and 10KST1 sets (AID 438;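 active = inhibition above 20% together with a positive visual image hit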;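 note: compound added about 3h40 before a 20 min TNFalpha stimulation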;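 for inhibition: signal is the nuclear over cytoplasmic p65 intensity ratio per well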); details: HUVEC TNFa-induced p65 nuclear translocation; cell count: measured here: nuclei count (cytotoxicity indicator), at 2.08 µM; inhibition: at 2 µM, stronger effect = higher value, 0% TNFa-plus-vehicle, 100% no-TNFa wells
# [2] = inhibitors of mutant huntingtin aggregation, primary screen, imaging, exon1htt(103Q)mCFP cells, high-content imaging (AID 483;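 active = visual image review flags a hit and inhibition of aggregation exceeds 20%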;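 note: compound exposure lasted 3 days before fixation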;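 for nuclei count: percent of the per-plate median nuclei count of sample wells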); details: exon1htt(103Q)mCFP cell line, aggregate imaging, at 2 µM; inhibition of aggregation: stronger effect = higher value; nuclei count: measured here: cell count, toxicity
# [3] = inhibitors of E-selectin induction by TNFa, primary screen, imaging, HUVEC, immunofluorescence, MLSMR starter and 10KST1 sets (AID 487;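 active = visually confirmed hit in the image check and inhibition above 20%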;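 for inhibition: signal is fraction of cell area covered by stained E-selectin grains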;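 for nuclei count: 100% = median nuclei count of all wells on the same plate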); details: HUVEC TNFalpha-induced E-selectin immunofluorescence imaging, at 2 µM; inhibition: stronger effect = higher value; nuclei count: measured here: cell number, toxicity
# [4] = biological target: Voltage-gated potassium channel subunit beta-2 (Rattus norvegicus) (UniProt P62483); experiment: KvBeta enzyme negative modulators, primary screen, biochemical, NADPH fluorescence (AID 622;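 active = fluorescence slope higher than the sample average by over 3 SD, cut at about -0.22 in these data, passing the limit was not always enough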;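 note: slope of raw intensity against log time taken from 70 to 1610 s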); details: recombinant KvBeta, 4-cyanobenzaldehyde reduction, at 10 µM, stronger effect = higher value
# Voltage-gated potassium channel subunit beta-2 (Rattus norvegicus), sequence (P62483 whole entry, looked up): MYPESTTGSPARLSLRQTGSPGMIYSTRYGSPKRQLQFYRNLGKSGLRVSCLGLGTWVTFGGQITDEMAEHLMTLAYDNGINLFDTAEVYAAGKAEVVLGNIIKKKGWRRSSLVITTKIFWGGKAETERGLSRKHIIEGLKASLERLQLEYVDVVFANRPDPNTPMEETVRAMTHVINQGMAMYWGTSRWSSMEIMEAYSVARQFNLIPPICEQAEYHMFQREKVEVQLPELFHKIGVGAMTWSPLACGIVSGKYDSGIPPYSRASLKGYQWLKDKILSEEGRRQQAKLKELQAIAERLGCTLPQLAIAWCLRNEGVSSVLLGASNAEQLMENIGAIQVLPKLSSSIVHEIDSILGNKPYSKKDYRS
# [5] = biological target: Voltage-gated potassium channel subunit beta-2 (Rattus norvegicus) (UniProt P62483); experiment: KvBeta positive modulators, primary screen, biochemical, NADPH fluorescence (AID 623;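 active = NADPH fluorescence slope more negative than the mean of all samples by about 3 SD, 99.7% confidence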;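 note: fluorescence intensity change per second fitted from 20 to 320 s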); details: Recombinant KvBeta, NADPH fluorescence decrease slope, 10 min; at 10 µM; stronger effect = lower value
# [6] = biological target: Alpha-2C adrenergic receptor (Homo sapiens) (UniProt P18825); experiment: modulators of alpha2C/GIRK thallium flux, primary screen, cell-based, HEK293 alpha2C/GIRK1/2 (AID 624); details: thallium flux BTC fluorescence, at 10 µM, actives lie on both sides;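 note: slope of fluorescence ratio to pre-addition baseline per second over 15 to 24 s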
# Alpha-2C adrenergic receptor (Homo sapiens), sequence (P18825 whole entry, looked up): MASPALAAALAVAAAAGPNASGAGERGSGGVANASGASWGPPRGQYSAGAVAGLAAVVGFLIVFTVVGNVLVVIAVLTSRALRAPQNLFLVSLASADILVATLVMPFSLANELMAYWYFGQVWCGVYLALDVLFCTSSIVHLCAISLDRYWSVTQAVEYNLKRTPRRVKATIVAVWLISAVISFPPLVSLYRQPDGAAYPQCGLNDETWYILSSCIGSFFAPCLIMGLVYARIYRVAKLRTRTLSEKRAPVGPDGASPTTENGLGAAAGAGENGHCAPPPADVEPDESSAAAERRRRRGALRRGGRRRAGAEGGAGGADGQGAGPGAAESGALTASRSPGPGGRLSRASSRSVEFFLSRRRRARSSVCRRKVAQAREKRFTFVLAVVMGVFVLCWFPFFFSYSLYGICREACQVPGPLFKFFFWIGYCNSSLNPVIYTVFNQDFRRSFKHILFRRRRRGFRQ
# [7] = inhibitors of larval lipid processing in zebrafish, primary screen, whole organism, PED6 fluorescence, gall bladder and intestine (AID 686;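 active = a full or partial loss of lipid-probe fluorescence in the fish gall bladder, intestine or both, judged by eye; inactive = no fluorescence loss, or compound toxic to the fish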;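 note: larvae 5 to 7 days old with five fish per well; signal comes from phospholipase A2 cleavage of quenched PED6 carried via bile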); details: Zebrafish larvae PED6 lipid processing, fluorescence scoring; screened at 20 µM (by protocol)
# How it was run: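 Incubation: overnight exposure of larvae to compound plus PED6 / Test system: live zebrafish larvae aged 5-7 days, whole organism / Amount: 5 larvae per well / Read-out basis: visual per-well fluorescence inhibition score / Signal: visual fluorescence microscopy scoring of gall bladder, gut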
# [8] = inhibitors of Sendai virus-induced IRF3 signaling, primary screen, TLR/RLR signaling modifier project, cell-based, Sendai virus stimulus, luciferase, 10K MLSCN set (AID 602276;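 active = inhibition at or above 50% at 10 µM; inactive = inhibition below 50%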;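 note: firefly luciferase from ISG56 promoter only with Renilla not read in this screen; 0% = Sendai virus plus DMSO and 100% = medium plus DMSO without virus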); details: HEK293 RL24 IRF3 luciferase reporter, at 10 µM, stronger effect = higher value
# [9] = inhibitors of poly I:C-induced TLR3 signaling, primary screen, cell-based, poly I:C stimulus, luciferase, 10K MLSCN set (AID 602277;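 active = inhibition of the reporter signal at or above 50%; inactive = inhibition below 50%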); details: HEK293-TLR3 RL24 IRF3 luciferase reporter, at 10 µM, stronger effect = higher value
SMILES,cell count [1],inhibition [1],inhibition of aggregation [2],nuclei count [2] [%],inhibition [3],nuclei count [3] [%],fluorescence slope [4],NADPH fluorescence slope [5],slope [6],outcome [7],inhibition [8],inhibition [9]
CC1Oc2ccccc2N(CC(=O)NCc2cccs2)C1=O (stereo not given),787,1.6% (inactive),2.2% (inactive),91.4,-146% (inactive),120,-0.448 (inactive),-6e-05 (inactive),0.00433 (inactive),active; weak signal in gallbladder only,-0.51% (inactive),-12.6% (inactive)
CC(C)OC(=O)c1cc(NC(=O)C2C3CCC(O3)C2C(=O)O)cc(C(=O)OC(C)C)c1 (stereo not given),418,4.2% (inactive),7.3% (inactive),108,-49.1% (inactive),113,-0.454 (inactive),-5.2e-05 (inactive),0.00511 (inactive),inactive,20.3% (inactive),13.2% (inactive)
CCc1nnc(NC(=O)CSc2nnc(-c3ccccc3OC)n2-c2ccccc2)s1,276,-6.9% (inactive),14.1% (inactive),146,-163% (inactive),128,-0.396 (inactive),-7.8e-05 (inactive),0.00574 (inactive),inactive,11.4% (inactive),8.06% (inactive)
CC(=O)c1ccc(N2CCN(C(=O)c3cc(C)on3)CC2)cc1,319,0% (inactive),18.7% (inactive),102,40.6% (inactive),80.7,-0.465 (inactive),-4.5e-05 (inactive),0.00513 (inactive),inactive,2.68% (inactive),-0.354% (inactive)
O=C(CSc1ccc(-c2ccccc2)nn1)N1CCOCC1,664,-5.6% (inactive),-24% (inactive),118,57.9% (active),132,-0.452 (inactive),-4.4e-05 (inactive),0.00495 (inactive),inactive,5.28% (inactive),-10.6% (inactive)
O=C(c1cnn2c(C(F)F)cc(-c3ccccc3)nc12)N1CCN2CCCC2C1 (stereo not given),223,-3.7% (inactive),13% (inactive),100,-87.1% (inactive),129,-0.251 (inactive),-1.6e-05 (inactive),0.00468 (inactive),inactive,15.8% (inactive),32.7% (inactive)
O=C(O)CCc1ccc(-c2cccs2)n1NC(=O)c1ccccc1Br,338,-5.2% (inactive),2.7% (inactive),94.1,-46.9% (inactive),115,-0.416 (inactive),-5.2e-05 (inactive),0.0044 (inactive),inactive,19.5% (inactive),14.2% (inactive)
COc1ccc2c3c(c(=O)oc2c1OCC(N)=O)CCCC3,609,-3.8% (inactive),-17.4% (inactive),111,-29.2% (inactive),102,-0.0534 (active),-8.5e-06 (inactive),0.00487 (inactive),inactive,14% (inactive),2.31% (inactive)
O=C(CCn1[nH]c(=O)c2ccccc2c1=O)NCCO,588,-6.5% (inactive),0.4% (inactive),97.8,-35.4% (inactive),71.1,-0.361 (inactive),-5.6e-05 (inactive),0.00681 (inactive),inactive,1.06% (inactive),-8.68% (inactive)
Cc1sc2ncnc(Oc3ccc(-n4ccnc4)cc3)c2c1C,377,-13.2% (inactive),-1% (inactive),109,-56.2% (inactive),140,-0.382 (inactive),7e-06 (inactive),0.00491 (inactive),inactive,-6.33% (inactive),-14.4% (inactive)
